Test results taken from the EternaBench riboswitch data.

Test system: MS2 coat protein
Assay: apparent Kd, MS2 coat protein; higher = weaker binding; RNA-MaP array; FMN 200 µM where present
Summary of the method: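 The apparent Kd comes from binding curves fitted cluster by cluster, filtered, and summarised as a median. Those curves followed SNAP-549-labelled MS2 coat protein from 0.7 or 1.5 nM, doubling to 3 µM, on Illumina sequencing-chip clusters where stalled E. coli RNA polymerase had transcribed the designs, without and then with constant ligand. The buffer was 100 mM Tris-HCl pH 7.5, 80 mM KCl, 4 mM MgCl2, BSA, DTT, yeast tRNA and Tween-20, and green signal was normalised to red-channel RNA signal and control-cluster median Fmax.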

[1] = designed as: ON switch for flavin mononucleotide, no ligand
[2] = ligand present: flavin mononucleotide, designed as: ON switch for flavin mononucleotide
[3] = designed as: OFF switch for flavin mononucleotide, no ligand
[4] = ligand present: flavin mononucleotide, designed as: OFF switch for flavin mononucleotide

Row | Sequence | apparent Kd [1] | apparent Kd [2] | apparent Kd [3] | apparent Kd [4]
1 | UAUAACUAACAGAAGGGUAUUUGGGAUCAUUAUUAGGAGGAAAUACUAUACAGGAUAUGUAAUACAUGAGGAUCACCCAUGUUC | 20 nM | 15.7 nM |  | 
2 | GAUAGGAUGUGAGGAUAUGCUGAGGAUACUUCAGCAGAAGGCACAUGAGGAUCACCCAUGUACACUUAUCAUAAAUACCCUAUC |  |  | 13 nM | 17.9 nM
3 | GUGUAGAUAGGAUAUACGAGAGUCUAGCGAAGCUAGAUUCUACAUGAGGAUCACCCAUGUAGAAGGGUCUACAC |  |  | 16.5 nM | 19.2 nM
4 | CGCACUUAGCGAGGAUAUGUAAAACAUGAGGAUCACCCAUGUGAUUUAGUAUCAAUUUUAAUGAAACAGAAGGCGCUUAGUGCG |  |  | 8.26 nM | 8.91 nM
5 | UGUCGGAGCAGAGGAUAUUACAUGAGGAUCACCCAUGUAUGAACCAAUAGCUGGAAACAGCAAGGUAAGAAGGCUGCUCCGACA |  |  | 5.24 nM | 9.98 nM
6 | GAUCGACAUGAGGAUCACCCAUGUCAGGAUAUCGUCACUGGAGCUUCGGCUCCAGUGACGAGAAGGGACAUAAU |  |  | 31.9 nM | 44.6 nM
7 | GUCGGAAACGACAAAAGUAUGGAUCCAGAAGGCAUGUACAUGAGGAUCACCCAUGUCUAAAGAUAUGAGGAUAUGGAUCCAUAC | 6.71 nM | 5.18 nM |  | 
8 | UUAGAAAGGUUAGGAUAUUAAUUAUUGUAUAGUAUGAUCUACAUGAGGAUCACCCAUGUUAAAUAUAAGAAGGAACGUUAGAUU |  |  | 57.1 nM | 54.8 nM
9 | CUACUCAUGUAAGGAUAUGCAGCCGAAACGGCUGCAGAAGGUACUAUAAUACAUGAGGAUCACCCAUGUAAAAUAAAUAAAGUU | 33.8 nM | 14.7 nM |  | 
10 | UAAAUGUGAGGAUAUUCGUAGUACUCGGAGACGAGUAUUACGGAGAAGGCACAUGAGGAUCACCCAUGUUCCUU |  |  | 21.3 nM | 188 nM
11 | AUGGUUGUCGUAGGAUAUGUAGGAUAUUCCUACAUGAGGAUCACCCAUGUUCGCAUGGAAGAAGGACAGAAGGACGAUGACCAC | 1480 nM | 9.4 nM |  | 
12 | GUUGCUAUCGGAGGAUAUUCAUACCGGAAACGGACAUGAGGAUCACCCAUGUGGCGAAAGCCAUGGGAGAAGGCCGAUAGCAAC | 1350 nM | 138 nM |  | 
13 | AGUACUACAGGAUAUACAUGAGUGAUACUCAUAUCCCUACUACAUGAGGAUCACCCAUGUAGAAGGGUAGUACA |  |  | 11.7 nM | 10.1 nM
14 | UUUAAUAAGUAGAAGGACGGAGAGUAUGAAGUCGUAGGAUAUACAUAAGACAUGAGGAUCACCCAUGUGUGUAUUUUGGGUAUG |  |  | 12.8 nM | 13.4 nM
15 | GUAGCAAUCGGAGGAUAUUCAUGAAACAUGAGGAUCACCCAUGUUAAUUUGGGAGAAGGCCGAUUGCUACAAGAGCGAAAGCUC | 8.14 nM | 5.35 nM |  | 
16 | GGAUCCAUGUAGAAGGCUGUCUUAAAAUAGGACAGAGGAUAUACAUGAGGAUCACCCAUGUACUCCUUUAAAAGGAUCCAAAUA |  |  | 5.5 nM | 8.65 nM
17 | GAAAAACAUGAGGAUCACCCAUGUAAGGAUAUGCUGAAAAAACACUGGAAACAGUGCAGCAGAAGGUACAAAAG |  |  | 65.1 nM | 103 nM
18 | AGAAACUAGGAGAAGGACAUAUGAUUAAGACGAAACAUGAGGAUCACCCAUGUAGGAUAUCCUAGUUUCAGGAUCGUGAGAUCA |  |  | 7.58 nM | 15.3 nM
19 | GCUGUAAAUGAGAAGGCGAUCAUGAAACAUGAUCGAGGAUAUCAUGUUUACAUGAGGAUCACCCAUGUAUGGGUAUAUUGCAGC | 618 nM | 19.6 nM |  | 
20 | GUGCGGUAGGAGAAGGACGGAGGCUUCAUUACAUACAUGAGGAUCACCCAUGUAGGAUAUCCUACCUCACGCGGCCUCCUUCUG |  |  | 6.52 nM | 7.65 nM
21 | CUUGUGUUAGGAUAUGCGCCCUGAAGAAGCAGGGCCAGAGAGCAGAAGGAACAUGAGGAUCACCCAUGUGUGAC |  |  | 60.3 nM | 51.2 nM

Row | Sequence | apparent Kd [1] | apparent Kd [2] | apparent Kd [3] | apparent Kd [4]
22 | ACGAGGCUAGGAUAUACACAUCUGAUGACUCAUCCUAAAACACAUGAGGAUCACCCAUGUAGAAGGAGCAAAUA |  |  | 20.3 nM | 15.1 nM
23 | ACAUGCCUGUCGAUGCUCGACAUGAGGAUCACCCAUGUACAGCAGGAUAUGCAGAACUAACUCGUGCAGAAGGGCUGUACCUAA |  |  | 90.8 nM | 226 nM
24 | CGUUGUUCCGCAGGAUAUGCAUUGGAUUACAAUGCAGAAGGGCGAUUACAUGAGGAUCACCCAUGUGUGGACAAUAAGGAAGAG | 1490 nM | 142 nM |  | 
25 | UUCCGGCGUGUAGGAUAUGGAUCCGAUUAGGAUCCAGAAGGACAUGAGGAUCACCCAUGUACAUGUAAACAGUCAUCACCGGAG |  |  | 7.36 nM | 11.4 nM
26 | GCUCGUGGACAGAAGGCGACAUGAGGAUCACCCAUGUUGGCUCGGGUAUGACCAAUCCGCAUGAUCGAGGAUAUGUCUGCGGGC |  |  | 419 nM | 19.2 nM
27 | AGUGGGUGUGAUAAAUAGUGGAAGUAGGAUAUGGGCUUACAUGAGGAUCACCCAUGUAUACAGCGCCAGAAGGACUGGACUGUA | 75.3 nM | 34.6 nM |  | 
28 | AAUUCGUUCUAGAAGGUGCAUUUUUUAAACAUGCAAGGAUAUAGACAUGAGGAUCACCCAUGUCUAUGAGACAUCGGCCUCCUG |  |  | 6.3 nM | 13.3 nM
29 | AAAUAACAUGUAGGAUAUCCAGCAUUGACCAUCGGAGAAGGACAUGAGGAUCACCCAUGUACCGAUACAAUGGAAUAAGGGAAU |  |  | 16 nM | 17.9 nM
30 | UCCACUGCUGAGAAGGGAUACGUCUGGGUCGCAUCAGGAUAUCGAUACAGUGCAGCAUGAGGACAUGAGGAUCACCCAUGUGUG | 102 nM | 49.6 nM |  | 
31 | CCACGUCACAUCUACAUGAGGAUCACCCAUGUCAAAAGACAUGAGGAUAUGCUACCUAAUUGGUAGCAGAAGGCAUGGACGUGG | 982 nM | 64.4 nM |  | 
32 | AUCAGCUCGUCAGGAUAUACGUCACUGCGUCAGCAGUGUGGCAAGAUCACAUGAGGAUCACCCAUGUAGAAGGGACGAGCUGAU |  |  | 21.2 nM | 399 nM
33 | ACGUUACAUGAGGAUCACCCAUGUGAGGAUAUGGUGCGGUAGUGUCCUGUCGCGUACUCCAGAAGGCGCGGGUG |  |  | 204 nM | 147 nM
34 | CAGGUAGACUGAGGAUAUACAAUAAACAGCUAGUCUAUCUAGCUGCCGACAUGAGGAUCACCCAUGUAGAAGGCAGUCUGCCUG |  |  | 18.5 nM | 40 nM
35 | UUAUUAAGUGUGAGGAUAUGCUGGUCCUUGGAUCAGCAGAAGGCACAUGAGGAUCACCCAUGUACAAUAUUUUA |  |  | 39 nM | 230 nM
36 | AUCAGCUCGUCAGGAUAUACGUCACUGCGUCAGCAGUGUGGUAAGAUUACAUGAGGAUCACCCAUGUAGAAGGGACGAGCUGAU |  |  | 6.38 nM | 8.59 nM
37 | AUAAGCUCGUCAGGAUAUACAACAUUGUGUAAGCAGUGUGGUAUGAUCACAUGAGGAUCACCCAUGUAGAAGGGACGAGCUUAU |  |  | 6.9 nM | 44.9 nM
38 | AUGACUCGUGUUAGGAUAUCUUCGGCGUGGCUGAUGGAGAAGGGACAUGAGGAUCACCCAUGUAUCCUGGUCGG |  |  | 71.3 nM | 123 nM
39 | GCGACGAAAGUCGAACGAUGUAGCAGAAGGACAUGAGGAUCACCCAUGUCAGCUGUAACAGCCAUGUAGGAUAUGCUACAUCGU |  |  | 4.18 nM | 5.27 nM
40 | GCCUCACAUGAGGAUCACCCAUGUCAGGAUAUGCCGAUCUUAUGGUCUGGUACGACGAGCAGAAGGGACAUGCA |  |  | 19.5 nM | 57.9 nM
41 | AGACCAGUUCUAGGAUAUGUGUGACGUGAGUAAACAGAAGGAGAACAUGAGGAUCACCCAUGUGGGCCAAUCAUCCUCACGUGG |  |  | 44.9 nM | 371 nM
